Compound activity from PubChem.
APP 5'UTR act: activators of APP 5'UTR luciferase reporter, primary screen, SH-SY5Y cells. actives 1% (n = 190,000). activation, % at 2 µM. SH-SY5Y APP 5'UTR luciferase reporter, luminescence; zero percent = DMSO vehicle wells;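 active means activation above a set limit, based on mean plus 3 SD of controls, cut at about 140% in these data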
STAT1 activator: STAT1 signaling activators, primary screen, cell-based, HTS, luciferase reporter; NIH 3T3 STAT1-luciferase reporter, IFN-gamma, luminescence; 100% = IFN-gamma alone, no compound; activation (% of control), % at 5.5 µM; actives 2.6% (n = 200,000); AID 932, 2007;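 active means activation above the screen-wide mean activation plus 3 SD, cut at about 130% in these data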;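 further: raw ratio to IFN-gamma control signal so 100% means no change and 0% no light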
NF-kB expr up: activators of NF-kB expression in neurons, primary screen, cell-based, HTS; actives 1.6% (n = 190,000); AID 1239, 2008; human neuronal cells, NF-kB reporter expression; hits give high values; fold change at 12.5 µM; in the data active means fold change above about 3.3
sdo1 growth: growth rescue of sdo1-depleted yeast, primary screen, S. cerevisiae, bone marrow failure model; S. cerevisiae sdo1-depleted JHY4D growth rescue, OD600 30 h; hits give high values; pdr5 snq2 efflux-pump mutant strain; z-score at 10 µM; actives 0.21% (n = 140,000);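 active means z-score above 3 at both the 24 hr and the 30 hr optical density reads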;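 further: z-score against mean and SD of all compound wells on the same plate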
FLuc inhib CS: firefly luciferase enzyme inhibitors, primary screen, artefact control for luciferase-based inhibitor screens, biochemical, luminescence, ATPLite; Luciferin 4-monooxygenase (Photinus pyralis), P08659; 10 min; inhibition, % at 10 µM; actives 1.5% (n = 200,000);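 active means inhibition above about 50% when tested at 10 µM, limit read from the data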
Target sequence (P08659 whole entry, looked up): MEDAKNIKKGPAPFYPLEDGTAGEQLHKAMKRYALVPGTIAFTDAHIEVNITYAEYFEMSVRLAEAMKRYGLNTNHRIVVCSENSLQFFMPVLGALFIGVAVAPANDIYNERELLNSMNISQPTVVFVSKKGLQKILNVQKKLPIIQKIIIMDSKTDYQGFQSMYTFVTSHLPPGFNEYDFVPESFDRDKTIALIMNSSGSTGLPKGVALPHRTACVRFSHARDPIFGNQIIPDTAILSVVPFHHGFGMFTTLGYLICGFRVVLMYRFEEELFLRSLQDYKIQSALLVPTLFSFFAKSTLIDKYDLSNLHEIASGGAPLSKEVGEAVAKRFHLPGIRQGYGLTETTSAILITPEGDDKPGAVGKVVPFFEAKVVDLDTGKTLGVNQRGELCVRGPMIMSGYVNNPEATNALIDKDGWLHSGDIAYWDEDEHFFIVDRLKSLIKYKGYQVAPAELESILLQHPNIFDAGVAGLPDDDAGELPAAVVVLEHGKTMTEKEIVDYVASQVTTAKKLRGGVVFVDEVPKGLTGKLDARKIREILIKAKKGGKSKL
FLuc stim CS: FLuc activators, initial screening, artefact control for FLuc-dependent activation tests, biochemical, ATPlite luminescence. ATPlite luciferase biochemical, 10 min; 0 = ATP-free wells, 1 = DMSO control. activation factor at 10 µM. Luciferin 4-monooxygenase (Photinus pyralis), P08659. 200,000 tested, under 10 active. AID 1027, 2008;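 active means luciferase activation factor, scaled between plate controls, of at least 2 with compound at 10 µM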
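System: Luciferase/luciferin detection reagent, cell-free biochemical luciferase assay | Medium: PBS buffer for ATP | Dosing: Test compounds dosed from 2 mM stocks in 100% DMSO | Timing: 10 min at ambient temperature | Signal: Luminescence measurement of luciferase light output | Evaluation: Luciferase activation, seen as luminescence increase over controls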
An asterisk follows results filed as active; nt = not tested or not shown. Most compounds without a hit are left out; they make up all but 4.3% or so of the library.

SMILES	APP 5'UTR act	STAT1 activator	NF-kB expr up	sdo1 growth	FLuc inhib CS	FLuc stim CS
COc1cc(/C=N\n2cnnc2)ccc1OCC(=O)Nc1ccc(C)cc1	20	104	0.79	-0.36	-4	1
O=C(Oc1ccc(-c2ccccc2)cc1)N1CCCCC1	5	130*	7*	-0.06	7	0.9
Cc1ccc(O)c(C2=Nc3ccccc3C2(C)C)c1	27	147*	1.1	nt	10	0.9
COC(=O)c1ccccc1NC(=O)C1CC=CCC1C(=O)O (stereo unspecified)	4	100	1.3	0.53	-10	1.1
COc1ccccc1C1/C(=C(/O)c2ccccc2)C(=O)C(=O)N1CC(C)O (stereo unspecified)	-9	106	1.1	1.6	-6	1.1
CCn1c(C2CCN(Cc3ccccc3)CC2)n[nH]c1=S	154*	99	1	nt	-6	1.1
C/C(=C\C(=O)c1ccc(C)o1)Nc1ccc2c(c1)OCO2	91	106	1.5	0.54	52*	0.5
O=C1c2ccccc2-c2nnc(-c3ccc(O)cc3)cc21	120	56	2.4	nt	90*	0.1
C=CCn1c(C)csc1=Nc1ccc(C(C)=O)cc1	70	126	2.1	nt	11	0.9
CN(C)c1ccc(Nc2nc(-c3cccnc3)cs2)cc1	188*	147*	4.3*	0.05	78*	0.2
Cc1cnc(C(=O)Nc2nnc(C(C)C)s2)cn1	36	131*	1.8	1	-1	1
Cc1c(O)c2c3c(cccc3c1O)C(=O)N(c1ccccc1)C2=O	19	98	0.73	-0.81	-2	1
Cc1cc(C)nc(N/N=C/c2sccc2C)n1	21	115	1.3	nt	11	0.9
COc1ccc(/C=N/NC(=O)c2nc(-c3ccccc3)cc(-c3ccccc3)n2)cc1O	11	131*	0.6	-1	14	0.9
O=C(N/N=C/c1cccc(Oc2ccccc2)c1)c1ccccc1Br	3	102	1.1	-1.6	-1	1
Cc1cc(C(=O)Nc2nc(-c3ccccn3)cs2)ccc1[N+](=O)[O-]	-9	96	1.4	nt	-4	1
COc1cccc(C(=O)/C=C/Nc2ccc(S(=O)(=O)Nc3cnc4ccccc4n3)cc2)c1	18	137*	1	-0.96	1	1
Cc1cc2ncc(-c3ccc(Cl)cc3)cn2n1	188*	136*	4.9*	nt	56*	0.4
O=C(O)c1cc(-c2ccc3c(c2)OCCO3)n[nH]1	6	101	0.99	nt	40	0.6
COc1ccccc1C(=O)NNC(=O)c1ccc(Cl)cc1	2	114	1.7	nt	30	0.7
COc1ccc(-c2nc(-c3ccccc3OC)no2)cc1OC	31	132*	1.2	0.34	18	0.8
Cc1nc(C)c(-c2csc(Nc3cccc(O)c3)n2)s1	166*	95	4.3*	nt	32	0.7
c1coc(CNc2ncnc3c2oc2ccccc23)c1	7	85	1.8	-0.66	-1	1
Clc1ccc(-c2cn3c(n2)CCC3)cc1	115	121	3.5*	-0.18	10	0.9
CC[C@@H](C(=O)n1nc(C)cc1C)[C@H](NS(=O)(=O)c1ccc(C)cc1)c1ccccc1	-7	88	0.98	-1.4	-4	1
SMILES	APP 5'UTR act	STAT1 activator	NF-kB expr up	sdo1 growth	FLuc inhib CS	FLuc stim CS
COc1ccc(-c2cn3cc(C(=O)NN)ccc3n2)cc1	67	119	1.1	nt	50	0.5
CCOc1ccc(NC(=O)c2cnsn2)cc1	153*	122	3.5*	0.14	61*	0.4
Brc1ccccc1-c1nc(-c2ccccc2)no1	180*	147*	9.5*	-0.66	73*	0.3
O=C1CN(C(=O)/C=C/c2ccco2)c2ccccc2N1	-4	105	1	nt	-7	1.1
O=C(O)CSc1cc(C(=O)c2ccccc2O)cn2c(=O)c3c(-c4ccccc4)csc3nc12	-7	101	1.2	nt	41	0.6
COC(=O)c1ccc(CO/N=C2\CCCc3nonc32)cc1	17	139*	1.2	nt	-2	1
Cn1c(CCc2ccc(N)cc2)nc2ccccc21	131	128	2.6	nt	55*	0.5
COC(=O)C1C(=O)c2c([nH]c(C(=O)OCC3CCCO3)c2C)CC1C (stereo unspecified)	89	120	1.9	1	54*	0.5
NS(=O)(=O)c1ccc(Oc2ccc(S(N)(=O)=O)cc2)cc1	15	89	1.1	nt	-5	1.1
Cc1nn2cc(-c3ccc(Cl)cc3)nc2s1	158*	118	8*	-0.57	35	0.6
Cc1ccccc1NC(=O)N1c2ccccc2CC1C (stereo unspecified)	-5	113	1.4	nt	0	1
Cc1ccc(C(=O)/C=C\NCc2ccccc2)cc1	14	130*	1.8	0.83	18	0.8
COc1cc(/C=N/NC(=O)CCc2c(C)n[nH]c2C)cc(OC)c1OC	-1	101	1.1	0.9	3	1
CCC(C)NC(=O)c1ccccc1NC(=O)COc1ccc(OC)cc1 (stereo unspecified)	-2	99	1	-0.44	-3	1
CC(C)N1CSC(=S)N(Cc2ccccc2)C1	32	99	2.8	nt	-3	1
CC(C)(C)c1nnc(NC(=O)c2cccs2)s1	68	134*	3.4*	nt	30	0.7
Cc1cc(C)nc(SCC(=O)Nn2cnnc2)n1	14	94	1.1	-0.2	-1	1
CCN1CCN(Cc2nc3c(c(=O)n(C)c(=O)n3C)n2Cc2ccccc2Cl)CC1	-4	94	1	1.3	-4	1
Cc1c(-c2ccccc2)nc2ccccc2c1C(=O)NCc1cccs1	4	98	0.58	-0.94	-4	1
CCCCNC(=S)NCCN1CCN(C(=S)NCCCC)CC1	2	96	0.94	nt	-8	1.1
N/C(=N\OC(=O)c1cccc(Cl)c1)c1ccccn1	166*	77	5.3*	-1.1	91*	0.1
CN(C(=O)c1ccc2c(Cl)c3c(nc2c1)CCC3)c1ccccc1	49	120	2	-0.82	11	0.9
CCOc1ccc(S(=O)(=O)N2CCN(C(=O)c3cc4c(s3)CCCC4)CC2)cc1	12	101	0.72	-0.69	-5	1.1
COc1ccc(-c2cc(-c3ccccc3O)[nH]n2)cc1OC	194*	109	6.8*	-0.67	28	0.7
CCc1ccc(C(=O)COC(=O)c2cccc(N3C(=O)c4c(C)nc5ccccc5c4C3=O)c2)cc1	113	106	1.2	-0.8	51*	0.5
CC(C)CN1C(=O)/C(=C(/C#N)C(=O)NC2CCCCC2)c2ccccc21	6	91	1	nt	-5	1.1
